Here are results for eleven molecules from ChEMBL document CHEMBL1147686, “Non-peptide calcitonin gene-related peptide receptor antagonists from a benzodiazepinone lead” (Bioorg Med Chem Lett, 2006).

Structures are written as SMILES.

Data set [1] is described as follows: Half life in iv dosed rat. The class given is ADME, organism-based. The following applies: in vivo. Put shortly: (§1)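 Rats received compound intravenously; plasma half-life and clearance derived from the iv profile.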
Data set [2] can be described thus: Cmax in rat. Type of data set: ADME, organism-based. Particulars: in vivo.
Data set [3] is described as follows: Clearance in iv dosed rat. Type of data set: ADME, organism-based. Particulars: in vivo. Put shortly: as §1
For data set [4], the target named is T1, Calcitonin-gene-related peptide receptor, CALCRL/RAMP1 (Homo sapiens, UniProt O60894+Q16602). The data set is described as follows: Displacement of [125I]CGRP from human cloned CLR/RAMP1 receptor expressed in E10 cells. Type of data set: cell-based. (In general: Displacement assays read how much labelled ligand stays bound in the presence of the test substance.)
T1 sequence (O60894 whole entry): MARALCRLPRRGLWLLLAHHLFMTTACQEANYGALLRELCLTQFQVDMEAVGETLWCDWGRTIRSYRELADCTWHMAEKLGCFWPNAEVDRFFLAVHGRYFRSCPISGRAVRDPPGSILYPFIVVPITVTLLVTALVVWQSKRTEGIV
T1 sequence (Q16602 whole entry): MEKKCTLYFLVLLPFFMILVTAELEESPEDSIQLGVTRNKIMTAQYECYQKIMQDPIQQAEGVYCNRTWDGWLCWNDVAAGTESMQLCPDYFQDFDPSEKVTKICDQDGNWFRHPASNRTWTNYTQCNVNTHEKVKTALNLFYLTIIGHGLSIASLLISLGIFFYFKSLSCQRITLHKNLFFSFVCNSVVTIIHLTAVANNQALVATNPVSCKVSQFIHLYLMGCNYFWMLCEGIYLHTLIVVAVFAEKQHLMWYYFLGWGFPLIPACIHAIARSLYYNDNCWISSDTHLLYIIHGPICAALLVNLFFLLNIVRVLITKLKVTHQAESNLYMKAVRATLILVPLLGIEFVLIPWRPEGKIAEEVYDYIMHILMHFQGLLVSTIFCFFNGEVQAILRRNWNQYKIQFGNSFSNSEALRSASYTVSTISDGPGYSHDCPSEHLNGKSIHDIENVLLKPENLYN

Data set [5] is described as follows: Oral bioavailability in rat. The following applies: in vivo. The class given is ADME, organism-based.
For data set [6], the target named is T1, Calcitonin-gene-related peptide receptor, CALCRL/RAMP1. The data set is described as follows: Antagonist activity at human cloned CLR/RAMP1 receptor expressed in E10 cells measured as inhibition of CGRP-mediated cAMP production. Type of data set: functional, cell-based. An outline of the steps: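 Whole E10 cells stably expressing cloned human CLR/RAMP1; antagonist tested against CGRP-stimulated cAMP production, IC50 from inhibition of the cAMP response.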
Background: cAMP levels reflect the balance of adenylyl cyclase and phosphodiesterase activity.

Data set [7] concerns the target Calcitonin-gene-related peptide receptor; CALCRL/RAMP1 (Rattus norvegicus) (UniProt Q63118+Q9JJ74). As to the kind of experiment: Displacement of [125I]CGRP from rat CLR/RAMP1 receptor at 100 uM. The class given is protein-complex assay.
Data set [8] has as its target T1, Calcitonin-gene-related peptide receptor, CALCRL/RAMP1. The data set is described as follows: Antagonist activity at human cloned CLR/RAMP1 receptor expressed in E10 cells measured as inhibition of CGRP-mediated cAMP production at 17 uM. Type of data set: functional, cell-based.
Data set [9] shares this target. The data set is described as follows: Displacement of [125I]CGRP from human cloned CLR/RAMP1 receptor expressed in SK-N-MC cells at 100 uM. Type of data set: cell-based.

One may read the half-life as how long it takes for the measured level to halve. Lower therefore signals fast loss. By Cmax is commonly meant the highest concentration seen after dosing. Broadly, the clearance is a measure of how efficiently the substance is removed, as volume per time. Read a low clearance as inefficient removal. For orientation: Ki means a measure of affinity in units of concentration, obtained from inhibition or displacement. As a reminder, the bioavailability is dose-corrected exposure relative to a reference, in per cent. What is called IC50 is the concentration that gives 50% inhibition. By inhibition is commonly meant the drop in the measured response relative to a control, in per cent. In the case of `O=C(N[C@@H]1N=C(c2ccccc2)c2ccccc2N(CC(F)(F)F)C1=O)N1CCC(N2Cc3ccccc3NC2=O)CC1`, the half-life in data set [1] was 102 min. In [2], this molecule registered a Cmax of 240 nM. This molecule yielded a clearance in data set [3] of 20 mL/min/kg. Also, the Ki in data set [4] is 44 nM. This molecule gave a bioavailability in [5] of 10%. Also, in data set [6], the IC50 is 38 nM and the Kb is 77 nM. In [6] (read-out: pA2 (converted)), the Kb is 79.4 nM. Also, in [7], the inhibition is 35%.

For the molecule `CCN1C(=O)[C@H](NC(=O)N2CCC(N3Cc4ccccc4NC3=O)CC2)N=C(c2ccccc2)c2ccccc21`, the inhibitory constant (Ki) in [4] was 897 nM. Besides, the IC50 in data set [6] was 990 nM.

On to `CN1C(=O)[C@H](NC(=O)Nc2ccc3c(c2)CCC2(C3)NC(=O)NC2=O)N=C(c2ccccc2)c2ccccc21` (some centres not stated), for which, in data set [4], the Ki is 4250 nM. Moreover, the inhibition in [8] is 57%.

Regarding `CN1C(=O)C(NC(=O)N2CCC(n3c(=O)[nH]c4ccccc43)CC2)N=C(c2ccccc2)c2ccccc21` (racemic), the Ki in [4] is over 13000 nM.

Consider `CC(C)N1C(=O)C(NC(=O)N2CCC(N3Cc4ccccc4NC3=O)CC2)N=C(c2ccccc2)c2ccccc21` (racemic), for which the inhibitory constant (Ki) in data set [4] was 1060 nM. In data set [6], the half-inhibitory concentration (IC50) is 1810 nM.

With `CN1C(=O)[C@@H](NC(=O)N2CCC(N3Cc4ccccc4NC3=O)CC2)N=C(c2ccccc2)c2ccccc21`, the inhibition constant (Ki) in data set [4] was 8400 nM. Moreover, the IC50 in [6] is 4450 nM.

For the molecule `O=C(N[C@@H]1N=C(c2ccccc2)c2ccccc2N(CC(F)(F)F)C1=O)N1CCC(N2CCc3ccccc3NC2=O)CC1`, the Ki in data set [4] was 61 nM. In data set [6], the IC50 is 43 nM.

For the molecule `CN1C(=O)[C@H](NC(=O)N2CCC(N3Cc4ccccc4NC3=O)CC2)N=C(c2ccccc2)c2ccccc21`, the Ki in data set [4] is 2200 nM. For the same molecule, the concentration for half-maximal inhibition (IC50) in [6] was 3640 nM.

On to `CC(C)N1C(=O)C(NC(=O)N2CCC(N3Cc4ccccc4N(C)C3=O)CC2)N=C(c2ccccc2)c2ccccc21` (racemic), for which the inhibition in data set [9] is 33%.

Consider `O=C(N[C@H](Cc1cc(Br)c(O)c(Br)c1)C(=O)N1CCN(c2ccccc2)CC1)N1CCC(n2c(O)nc3ccccc32)CC1`, for which the inhibition constant Ki in [4] was 83 nM. Moreover, in [6], the IC50 is 75 nM.

As to `O=C(N[C@@H]1N=C(c2ccccc2)c2ccccc2N(CC(F)(F)F)C1=O)N1CCC(n2c(=O)[nH]c3ccccc32)CC1`, the inhibition constant (Ki) in [4] is 2370 nM. In data set [6], the 50% inhibitory concentration (IC50) is 1580 nM.
